Experiments:
[1] = target: T1, P-gp (ABCB1) (Homo sapiens, UniProt P08183); assay: Activation of human P-gp expressed in high five insect cell membrane vesicles by measuring the vanadate-sensitive ATPase activity of P-gp at 2.5 uM preincubated for 5 mins in the presence of sodium orthovanadate measured after 20 mins by colorimetric method; settings: read-out: Activity
[2] = target: T1, P-gp (ABCB1); assay: Activation of human P-gp expressed in high five insect cell membrane vesicles by measuring the vanadate-sensitive ATPase activity of P-gp at 0.5 uM preincubated for 5 mins in the presence of sodium orthovanadate measured after 20 mins by colorimetric method; settings: read-out: Activity
[3] = target: T1, P-gp (ABCB1); assay: Activation of human P-gp expressed in high five insect cell membrane vesicles by measuring the vanadate-sensitive ATPase activity of P-gp at 0.05 uM preincubated for 5 mins in the presence of sodium orthovanadate measured after 20 mins by colorimetric method; settings: read-out: Activity
[4] = target: T2, ATP-dependent translocase ABCB1 (Homo sapiens, UniProt P08183); assay: Inhibition of human P-gp transfected in HEK293 cells assessed as potentiation of paclitaxel-induced cytotoxicity by measuring fold reduction in paclitaxel IC50 at 10 uM pre-incubated for 1 hr before paclitaxel addition and measured after 72 hrs by MTT assay; type: cell-based; settings: hek293, 72 h
T2 sequence (P08183 whole entry): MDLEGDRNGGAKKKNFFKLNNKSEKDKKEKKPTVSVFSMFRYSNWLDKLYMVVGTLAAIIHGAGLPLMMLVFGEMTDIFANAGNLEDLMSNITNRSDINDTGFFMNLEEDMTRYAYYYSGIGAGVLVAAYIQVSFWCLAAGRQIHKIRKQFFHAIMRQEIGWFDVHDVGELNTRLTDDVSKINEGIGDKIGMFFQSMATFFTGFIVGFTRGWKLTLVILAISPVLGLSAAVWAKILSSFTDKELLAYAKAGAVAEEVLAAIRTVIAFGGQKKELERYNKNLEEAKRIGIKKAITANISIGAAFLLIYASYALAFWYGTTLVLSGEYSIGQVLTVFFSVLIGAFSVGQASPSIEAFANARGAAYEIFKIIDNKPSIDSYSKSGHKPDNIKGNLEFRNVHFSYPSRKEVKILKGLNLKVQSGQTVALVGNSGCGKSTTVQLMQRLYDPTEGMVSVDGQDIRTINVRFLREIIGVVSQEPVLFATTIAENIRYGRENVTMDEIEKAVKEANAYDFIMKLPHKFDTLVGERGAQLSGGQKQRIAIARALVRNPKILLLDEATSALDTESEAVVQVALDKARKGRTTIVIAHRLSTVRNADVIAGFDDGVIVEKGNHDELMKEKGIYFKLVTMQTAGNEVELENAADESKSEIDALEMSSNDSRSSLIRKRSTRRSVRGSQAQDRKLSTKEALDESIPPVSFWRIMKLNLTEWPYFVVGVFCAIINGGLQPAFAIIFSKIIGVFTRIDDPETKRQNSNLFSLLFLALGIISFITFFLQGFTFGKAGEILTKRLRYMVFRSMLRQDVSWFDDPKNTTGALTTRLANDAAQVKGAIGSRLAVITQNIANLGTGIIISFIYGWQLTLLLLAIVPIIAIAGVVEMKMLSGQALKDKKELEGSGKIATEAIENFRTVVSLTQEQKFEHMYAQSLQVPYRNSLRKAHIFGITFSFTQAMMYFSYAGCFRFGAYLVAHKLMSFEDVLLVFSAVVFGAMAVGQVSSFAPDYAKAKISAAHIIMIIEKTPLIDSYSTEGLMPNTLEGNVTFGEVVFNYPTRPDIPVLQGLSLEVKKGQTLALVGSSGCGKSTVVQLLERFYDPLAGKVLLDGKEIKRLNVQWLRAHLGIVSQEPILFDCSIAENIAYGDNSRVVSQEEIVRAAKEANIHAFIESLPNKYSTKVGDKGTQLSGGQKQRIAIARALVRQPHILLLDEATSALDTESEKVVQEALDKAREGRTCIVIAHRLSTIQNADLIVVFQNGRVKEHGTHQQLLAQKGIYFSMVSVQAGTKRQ
Procedure, shortened: (§1)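 HEK293 cells stably transfected with ABCB1 or empty pcDNA3.1 vector, kept in G418. Seeded at 5000/well and grown 24 h, then given modulator at 10 μM for 1 h before serially diluted paclitaxel (up to 10 μM). MTT read at 570 nm after 72 h. Paclitaxel IC50 from four experiments in triplicate. Fold resistance = IC50 with modulator ÷ IC50 of paclitaxel alone in vector-control cells.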

[5] = target: T1, P-gp (ABCB1); assay: Inhibition of human P-gp expressed in high five insect cell membrane vesicles by measuring the vanadate-sensitive ATPase activity of P-gp at 0.5 uM preincubated for 5 mins in the presence of sodium orthovanadate measured after 20 mins by colorimetric method
[6] = target: T3, CYP3A4 (Homo sapiens, UniProt P08684); assay: (§2) Inhibition of CYP3A4 (unknown origin) at 25 uM by fluorescence based-vivid CYP450 green screening kit based assay; type: ADME
T3 sequence (P08684 whole entry): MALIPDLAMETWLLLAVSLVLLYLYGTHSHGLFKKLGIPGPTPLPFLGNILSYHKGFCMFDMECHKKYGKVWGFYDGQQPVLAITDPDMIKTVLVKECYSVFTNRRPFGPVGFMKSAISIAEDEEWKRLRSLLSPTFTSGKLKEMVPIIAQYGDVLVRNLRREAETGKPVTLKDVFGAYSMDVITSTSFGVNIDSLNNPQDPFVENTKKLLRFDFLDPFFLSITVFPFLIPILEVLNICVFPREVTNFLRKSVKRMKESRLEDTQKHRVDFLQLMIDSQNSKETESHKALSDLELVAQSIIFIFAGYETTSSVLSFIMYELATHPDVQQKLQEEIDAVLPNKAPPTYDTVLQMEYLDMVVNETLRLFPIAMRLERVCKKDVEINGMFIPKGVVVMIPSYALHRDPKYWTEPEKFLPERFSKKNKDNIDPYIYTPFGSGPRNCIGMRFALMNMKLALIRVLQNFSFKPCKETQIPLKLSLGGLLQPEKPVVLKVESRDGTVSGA

[7] = target: T3, CYP3A4; assay: Inhibition of CYP3A4 (unknown origin) at 50 uM by fluorescence based-vivid CYP450 green screening kit based assay; type: ADME
[8] = tested on: HEK293; assay: Potentiation of paclitaxel-induced cytotoxicity against parental HEK293-pcDNA 3.1 transfected cells assessed as fold reduction in paclitaxel IC50 at 10 uM pre-incubated for 1 hr before paclitaxel addition and measured after 72 hrs by MTT assay; type: functional, Homo sapiens; procedure, shortened: as §1
[9] = Cytotoxicity in P-gp tranfected HEK293 cells assessed as cell survival at 10 uM after 72 hrs by MTT assay; type: ADME, cell-based; settings: human, P-gp transfected HEK293 cells
Procedure, shortened: (§3)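 HEK293 cells stably transfected with empty pcDNA3.1 vector or ABCB1 vector, kept in DMEM with 10% FBS, 1% penicillin/streptomycin, and 2 mg/mL G418 at 37°C in 5% CO2. Cells were seeded at 5000/well, and after 24 h treated with test compound alone, diluted from 10 mM DMSO stocks into medium. After 72 h, viability was read by MTT (4 mg/mL, 4 h), with formazan dissolved in DMSO and absorbance read at 570 nm.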

[10] = Cytotoxicity in parental HEK293-pcDNA 3.1 transfected cells assessed as cell survival at 10 uM after 72 hrs by MTT assay; type: cell-based; settings: human, parental HEK293 cells transfected with pcDNA 3.1; procedure, shortened: as §3
[11] = target: T1, P-gp (ABCB1); assay: Inhibition of human P-gp expressed in high five insect cell membrane vesicles by measuring the vanadate-sensitive ATPase activity of P-gp at 0.05 uM preincubated for 5 mins in the presence of sodium orthovanadate measured after 20 mins by colorimetric method
[12] = target: T1, P-gp (ABCB1); assay: Inhibition of human P-gp expressed in high five insect cell membrane vesicles by measuring the vanadate-sensitive ATPase activity of P-gp at 2.5 uM preincubated for 5 mins in the presence of sodium orthovanadate measured after 20 mins by colorimetric method
[13] = target: Cytochrome P450 3A4 (Homo sapiens, UniProt P08684); assay: as §2; type: ADME; settings: 25 µM
Cytochrome P450 3A4, sequence (P08684 whole entry): as above

[14] = target: T2, ATP-dependent translocase ABCB1; assay: Displacement of [125I]-IAAP from human P-gp expressed in high five insect cell membrane vesicles preincubated for 10 mins followed by photocrosslinking for 10 mins by exposing under UV light for 10 mins by SDS-PAGE based method
Procedure, shortened: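 Membrane vesicles from P-gp-expressing High Five insect cells (65–75 μg protein/100 μL) incubated with compound (0–5 or 0–10 μM) in 50 mM MES-Tris pH 6.8, 150 mM NaCl, 37 °C, 10 min; moved to 4 °C, 4–5 nM [125I]-IAAP added under subdued light; 366 nm UV 10 min; P-gp band incorporation quantified after SDS-PAGE, DMSO-only as 100%.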

T1 sequence (P08183 whole entry): as the sequence (P08183 whole entry) above

activity at 20 min, 2.5 µM [1] [%] | activity at 20 min, 0.5 µM [2] [%] | Compound | viability at 72 h, 10 µM [9] [%] | viability at 72 h, 10 µM [10] [%] | further results
13 | ≤ 10 | COc1cc(C(=O)NCc2nc(C(=O)NC3CCC(F)(F)CC3)cs2)cc(OC)c1OC | – | – | –
– | 142 | COc1cc(C(=O)N[C@H](c2nc(C(=O)Nc3ccccc3C(=O)Nc3ccccc3)cs2)C(C)C)cc(OC)c1OC | – | – | activity at 20 min, 0.05 µM [3]: 21%
– | – | COc1cc(C(=O)N[C@H](c2nc(C(=O)NC3CCCCC3)cs2)C(C)C)cc(OC)c1OC | > 80 | > 80 | fold change (FC) [4]: 0.6; inhibition at 20 min, 0.5 µM [5]: 18%; inhibition at 25 µM [6]: 7.03%; inhibition at 50 µM [7]: 52%; fold change (FC) [8]: 1; inhibition at 20 min, 0.05 µM [11]: 20%
– | – | CC(C)[C@H](NC(=O)c1cc(F)c(F)c(F)c1)c1nc(C(=O)NC2CCC(F)(F)CC2)cs1 | – | – | inhibition at 20 min, 2.5 µM [12]: 23.3%; inhibition at 20 min, 0.5 µM [5]: 16.6%
– | – | COc1cc(C(=O)NC(Cc2ccccc2)c2nc(C(=O)NC3CCC(F)(F)CC3)cs2)cc(OC)c1OC (stereo not given) | > 80 | > 80 | inhibition at 20 min, 2.5 µM [12]: 42.5%; fold change (FC) [4]: 1.7; inhibition at 20 min, 0.5 µM [5]: 39.6%; inhibition (INH) [13]: Not Active; inhibition at 50 µM [7]: 32.9%; fold change (FC) [8]: 0.5; IC50 [14]: 760 nM; inhibition (INH) ([14]; human, 10 min): Dose-dependent effect
– | 88 | COc1cc(C(=O)N[C@H](c2nc(C(=O)Nc3ccccc3Oc3ccccc3)cs2)C(C)C)cc(OC)c1OC | – | – | activity at 20 min, 0.05 µM [3]: ≤ 10%
64 | 25 | COc1cc(C(=S)N[C@H](c2nc(C(=S)NC3CCC(F)(F)CC3)cs2)C(C)C)cc(OC)c1OC | – | – | –
154 | 169 | COc1cc(C(=O)N[C@H](c2nc(C(=O)NC3CCN(Cc4ccccc4)CC3)cs2)C(C)C)cc(OC)c1OC | – | – | –
21 | ≤ 10 | COc1cc(C(=O)N2CCCC2c2nc(C(=O)NC3CCC(F)(F)CC3)cs2)cc(OC)c1OC (stereo not given) | – | – | –
60.2 | 53.9 | COc1cc(C(=O)Nc2nc(C(=O)NC3CCC(F)(F)CC3)cs2)cc(OC)c1OC | – | – | –
≤ 10 | ≤ 10 | CC(C)[C@H](N)c1nc(C(=O)NC2CCC(F)(F)CC2)cs1 | – | – | –
– | 143 | COc1cc(C(=O)N[C@H](c2nc(C(=O)Nc3cccc(C(=O)c4ccccc4)c3)cs2)C(C)C)cc(OC)c1OC | – | – | activity at 20 min, 0.05 µM [3]: 13%
134 | 109 | COc1cc(C(=O)N[C@H](c2nc(C(=O)N(C3CCCCC3)C3CCCCC3)cs2)C(C)C)cc(OC)c1OC | – | – | –
176 | 57 | COc1cc(C(=O)N[C@H](c2nc(C(=O)Nc3cc(F)c(F)c(F)c3)cs2)C(C)C)cc(OC)c1OC | – | – | –
92 | 65 | COc1cc(C(=S)N[C@H](c2nc(C(=S)NC3CCCCC3)cs2)C(C)C)cc(OC)c1OC | – | – | –
68 | 16 | COc1cc(C(=O)NC(CC(C)C)c2nc(C(=O)NC3CCC(F)(F)CC3)cs2)cc(OC)c1OC (stereo not given) | – | – | –
– | – | COc1ccc(CCN(C)CCCC(C#N)(c2ccc(OC)c(OC)c2)C(C)C)cc1OC (stereo not given) | > 80 | > 80 | fold change (FC) [8]: 0.9
– | – | O[C@@H](COc1cccc2ncccc12)CN1CCN([C@@H]2c3ccccc3[C@@H]3[C@H](c4ccccc42)C3(F)F)CC1 [ZOSUQUIDAR] | > 80 | > 80 | –

Compound | activity at 20 min, 2.5 µM [1] [%] | activity at 20 min, 0.5 µM [2] [%] | viability at 72 h, 10 µM [9] [%] | viability at 72 h, 10 µM [10] [%] | further results
CC(C)[C@H](NC(=O)c1cccc(N)c1)c1nc(C(=O)Nc2ccccc2C(=O)c2ccccc2)cs1 | – | 308 | > 80 | > 80 | fold change (FC) [4]: 17.9; inhibition at 25 µM [6]: 43.6%; inhibition at 50 µM [7]: 83.3%; fold change (FC) [8]: 0.5; activity at 20 min, 0.05 µM [3]: 376%
COc1cc(C(=O)N[C@H](c2nc(C(=O)N[C@@H]3CCCc4ccccc43)cs2)C(C)C)cc(OC)c1OC | 31.3 | 33.9 | > 80 | > 80 | fold change (FC) [4]: 2.9; fold change (FC) [8]: 1.4

— ChEMBL document CHEMBL4024781, “Comprehensive Synthesis of Amino Acid-Derived Thiazole Peptidomimetic Analogues to Understand the Enigmatic Drug/Substrate-Binding Site of P-Glycoprotein” (J Med Chem, 2018)
